Test results published in ChEMBL document CHEMBL1152726, “Discovery of small molecule human C5a receptor antagonists” (Bioorg Med Chem Lett, 2009).
Activity calls are given as the source filed them. The rule behind the calls is not given here.

Legend:
[1] = molecular target: T1, C5a anaphylatoxin chemotactic receptor 1 (Homo sapiens, UniProt P21730); test: Antagonist activity at human recombinant C5a receptor in HEK cells assessed as inhibition of C5a-induced calcium mobilization; format: functional, cell-based, HEK293
T1 sequence (P21730 whole entry): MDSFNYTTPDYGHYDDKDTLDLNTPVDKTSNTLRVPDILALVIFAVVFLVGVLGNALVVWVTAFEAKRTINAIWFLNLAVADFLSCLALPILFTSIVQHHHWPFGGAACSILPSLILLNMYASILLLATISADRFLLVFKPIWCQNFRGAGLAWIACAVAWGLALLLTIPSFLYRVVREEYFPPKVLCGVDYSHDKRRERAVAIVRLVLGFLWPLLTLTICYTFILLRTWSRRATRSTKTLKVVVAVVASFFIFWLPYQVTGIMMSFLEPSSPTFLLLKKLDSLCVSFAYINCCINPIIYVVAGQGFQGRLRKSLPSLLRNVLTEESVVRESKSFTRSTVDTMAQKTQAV

[2] = Lipophilicity, log D at pH 7.4; conditions: buffer
[3] = Metabolic stability in Sprague-Dawley rat hepatocytes assessed as intrinsic clearance measured per 10^6 cells
[4] = Metabolic stability in human liver microsomes assessed as intrinsic clearance
[5] = molecular target: T2, C5a anaphylatoxin chemotactic receptor 1 (Mus musculus) (UniProt P30993); test: Antagonist activity at mouse recombinant C5a receptor expressed in HEK cells assessed as inhibition of C5a-induced calcium mobilization at 30 uM; format: functional, cell-based; conditions: HEK293
T2 sequence (whole entry): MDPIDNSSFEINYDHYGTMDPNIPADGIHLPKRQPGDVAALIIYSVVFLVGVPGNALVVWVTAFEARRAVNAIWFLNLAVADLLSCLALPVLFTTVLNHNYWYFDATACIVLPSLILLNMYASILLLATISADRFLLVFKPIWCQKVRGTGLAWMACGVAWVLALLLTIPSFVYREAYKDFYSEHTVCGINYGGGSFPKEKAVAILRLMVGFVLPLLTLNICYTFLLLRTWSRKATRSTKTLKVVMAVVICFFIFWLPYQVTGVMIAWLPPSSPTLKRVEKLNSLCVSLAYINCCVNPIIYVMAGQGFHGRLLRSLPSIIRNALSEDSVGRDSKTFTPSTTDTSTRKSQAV
Procedure, shortened: (§1)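 Non-human (dog, mouse or rat) recombinant C5aR cell lines tested for antagonism of C5a-stimulated intracellular calcium mobilization. Values are means of at least two experiments.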

[6] = molecular target: T1, C5a anaphylatoxin chemotactic receptor 1
[7] = molecular target: T3, C5a anaphylatoxin chemotactic receptor 1 (Canis lupus familiaris) (UniProt P30992); test: Antagonist activity at dog recombinant C5a receptor expressed in HEK cells assessed as inhibition of C5a-induced calcium mobilization at 30 uM; format: functional, cell-based; conditions: HEK293; procedure, shortened: as §1
T3 sequence (whole entry): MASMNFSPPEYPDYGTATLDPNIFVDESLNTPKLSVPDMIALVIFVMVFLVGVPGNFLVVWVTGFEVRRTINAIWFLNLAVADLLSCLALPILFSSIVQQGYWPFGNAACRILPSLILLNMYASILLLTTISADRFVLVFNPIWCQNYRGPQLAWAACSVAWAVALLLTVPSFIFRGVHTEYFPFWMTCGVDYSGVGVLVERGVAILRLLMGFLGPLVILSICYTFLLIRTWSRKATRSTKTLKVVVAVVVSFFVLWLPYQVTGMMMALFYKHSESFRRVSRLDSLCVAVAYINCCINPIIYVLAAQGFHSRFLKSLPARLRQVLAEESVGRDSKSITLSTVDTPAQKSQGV

[8] = molecular target: T1, C5a anaphylatoxin chemotactic receptor 1; test: Displacement of from human recombinant C5a receptor expressed in HEK cells by membrane binding assay in presence
[9] = molecular target: T1, C5a anaphylatoxin chemotactic receptor 1; test: Displacement of [Alexa647]C5a from human recombinant C5a receptor expressed in HEK cells by whole cell binding assay; format: cell-based, HEK293
Procedure, shortened: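 Whole-cell FMAT competition binding measured inhibition of Alexa-647-labeled C5a binding to HEK-293 cells co-expressing human recombinant C5aR and Gα16. pIC50 derived; values are means of at least two experiments.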

[10] = molecular target: T1, C5a anaphylatoxin chemotactic receptor 1; test: Displacement of [125I]C5a from human recombinant C5a receptor expressed in HEK cells by membrane binding assay
[11] = molecular target: T4, C5a anaphylatoxin chemotactic receptor 1 (Rattus norvegicus) (UniProt P97520); test: Antagonist activity at rat recombinant C5a receptor expressed in HEK cells assessed as inhibition of C5a-induced calcium mobilization at 30 uM; format: functional, cell-based; conditions: HEK293; procedure, shortened: as §1
T4 sequence (whole entry): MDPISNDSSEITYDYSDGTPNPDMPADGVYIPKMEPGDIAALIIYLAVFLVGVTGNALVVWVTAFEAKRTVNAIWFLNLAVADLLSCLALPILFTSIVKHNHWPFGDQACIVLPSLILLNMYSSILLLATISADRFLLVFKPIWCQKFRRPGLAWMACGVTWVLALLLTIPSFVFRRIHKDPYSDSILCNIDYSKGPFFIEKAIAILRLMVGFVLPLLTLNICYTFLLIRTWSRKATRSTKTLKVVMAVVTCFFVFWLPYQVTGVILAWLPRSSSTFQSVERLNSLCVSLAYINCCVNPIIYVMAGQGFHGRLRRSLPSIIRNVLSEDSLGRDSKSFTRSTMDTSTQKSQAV

Row | SMILES | IC50 [1] [µM] | logD [2] | hepatocyte CLint [3] [µL/min/1e6 cells] | microsomal CLint ([4]; liver microsomes) [µL/min/mg] | also measured
1 | COc1ccc(N(C(=O)c2ccccc2)C(C(=O)NC[C@H](C)O)c2ccccc2F)c(OC)c1 (some centres undefined) | > 0.1 |  |  |  | 
2 | CN(C(=O)c1ccccc1)C(C(=O)NC1CCCC1)c1ccccc1F (centres undefined) | > 10 |  |  |  | 
3 | COc1ccc(N(C(=O)c2ccccc2)C(C(=O)NC[C@@H](C)O)c2ccccc2F)c(OC)c1 (some centres undefined) | 0.0631 | 2.55 | > 150 | 104 | 
4 | COc1ccc(N(C(=O)c2ccccc2)C(C)C(=O)NC2CCCC2)c(OC)c1 (centres undefined) | > 10 |  |  |  | 
5 | COc1ccc(N(C(=O)c2ccccc2)C(C(=O)NC2CCCC2)c2ccccc2F)c(OC)c1 (centres undefined) | 0.0251 | 3.9 |  |  | Activity [5]: inactive; EC50 [6]: 0.123 µM; Activity [7]: inactive; IC50 [8]: 0.0316 µM; IC50 [9]: 0.0398 µM; IC50 [10]: 0.794 µM; Activity [11]: inactive
6 | COc1ccc(N(C(C)=O)C(C(=O)NC2CCCC2)c2ccccc2F)c(OC)c1 (centres undefined) | 0.794 |  |  |  | 
7 | COc1ccc(N(C(=O)c2occc2CN(C)C)C(C(=O)NC[C@@H](C)O)c2ccccc2F)c(OC)c1 (some centres undefined) | 3.16 |  | < 3 | 12 | 
8 | COc1ccc(N(C(=O)c2ccccc2)C(C(=O)NC(C)CN(C)C)c2ccccc2F)c(OC)c1 (centres undefined) | 1 |  | 33 | 135 | 
9 | COc1ccc(N(C(=O)c2ccccc2)C(C(=O)O)c2ccccc2F)c(OC)c1 (centres undefined) | > 10 |  |  |  | 
10 | COc1ccc(N(C(=O)c2occc2C)C(C(=O)NC[C@@H](C)O)c2ccccc2F)c(OC)c1 (some centres undefined) | 0.02 |  | 87 | 126 | 
11 | COc1ccc(N(C(=O)c2occc2Cl)C(C(=O)NC[C@@H](C)O)c2ccccc2F)c(OC)c1 (some centres undefined) | 0.2 | 2.2 | 59 | 148 | 
12 | COc1ccc(N(C(=O)c2occc2CO)C(C(=O)NC[C@@H](C)O)c2ccccc2F)c(OC)c1 (some centres undefined) |  | 1.4 | 8 |  | microsomal CLint ([4]; microsomes): 12 µL/min/mg
13 | COc1ccc(N(C(=O)c2ccco2)C(C(=O)NC2CCCC2)c2ccccc2F)c(OC)c1 (centres undefined) | 0.126 |  | > 150 | > 150 | Activity [5]: inactive; Activity [7]: inactive; IC50 [8]: 0.251 µM; IC50 [9]: 0.0794 µM; IC50 [10]: 3.16 µM; Activity [11]: inactive
14 | COCc1ccoc1C(=O)N(c1ccc(OC)cc1OC)C(C(=O)NC[C@@H](C)O)c1ccccc1F (some centres undefined) | 0.1 | 2 | 35 | 76 | 
15 | COc1ccc(N(C(=O)c2ccoc2Cl)C(C(=O)NC[C@@H](C)O)c2ccccc2F)c(OC)c1 (some centres undefined) | 0.316 | 2.4 | 33 | 48 | 
16 | COc1ccc(N(C(=O)c2ccoc2C)C(C(=O)NC[C@@H](C)O)c2ccccc2F)c(OC)c1 (some centres undefined) | 0.0398 |  | 75 | 134 | 
